The subject of assay [1] is PC-12. The assay is described as follows: Stimulation of nerve growth factor-mediated neurite outgrowth in rat PC12 cells incubated for 96 hrs in presence of 20 ng/ml NGF by phase contrast microscopy. Particulars: for pEC50: Rattus norvegicus, PC-12, 96 h, read-out: EC50; for EC50: pc-12. It is filed as functional, cell-based. In outline: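 PC12 cells (DMEM, 5% FBS, 5% HS, 37 °C, 5% CO2) were detached with 1 mM EGTA/PBS for 15 min and seeded on poly-L-lysine at 3 × 10^4 cells/well. After 24 h they got test medium (1% FBS, 1% HS, 20 ng/mL NGF, graded compound levels) for 96 h. Cells were scored by phase contrast (neurite ≥ soma diameter) as % neurite-bearing; triplicates; EC50 by regression.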

Assay [2] deals with PC-12. Nature of the assay: Stimulation of neurite outgrowth in rat PC12 cells incubated for 96 hrs in absence of 20 ng/ml NGF by phase contrast microscopy. Type of assay: functional, cell-based.

Structures are written as SMILES. pEC50: −log10 of the molar value. The source made the active and inactive calls. No cut-off for these calls is given here. Where only a bound is given, the exact number is not on record here.

In ChEMBL document CHEMBL3588824, “Bioactive Diterpenoids from the Leaves of Callicarpa macrophylla” (J Nat Prod, 2015) one finds EC50 and Activity data, which are given here for 14 molecules.

Consider `C=C[C@@]1(C)CC[C@H]2C(=CC[C@H]3[C@](C)(CO)CCC[C@]23C)[C@H]1O`, for which, in the assay with PC-12 [1], the pEC50 is 5.12.
With `C=C(C)c1ccc2c(c1)CC[C@H]1[C@](C)(C(=O)O)CCC[C@]21C`, in the assay on PC-12 [1], the pEC50 is below 4.52.
Same read-out and setting: the figure for `CC(C)[C@@]12C=C3[C@@H](O)C[C@@H]4[C@@](C)(C(=O)O)CCC[C@@]4(C)[C@]3(CC1)OO2` is 4.97.
As for `C=C[C@@]1(C)CCC2=C(C1)[C@H](OC)C[C@H]1[C@](C)(CO)CCC[C@]21C`, the EC50 result in the assay on PC-12 [1] is “Not Active”. Besides, the result with PC-12 [2] was inactive.
With `C=C[C@@]1(C)CCC2=C(C1)[C@H](OC)C[C@H]1[C@](C)(C(=O)O)CCC[C@]21C`, in the assay with PC-12 [1], the EC50 result is given as “Not Active”. Further, the outcome in the assay with PC-12 [2] was inactive.
Consider `C=C1CC[C@H]2C(C)(C)C(=O)CC[C@]2(C)[C@H]1CC/C(C)=C/C(=O)O`, for which the pEC50 in the assay on PC-12 [1] is 5.22.
The same measure, in the same setting: the figure for `CC(=O)OC[C@]1(O)C[C@]23CC[C@@H]4C(C)(C)C(=O)CC[C@@]4(C)[C@@H]2CC[C@@H]1C3` is 4.96.
Take `CC(C)c1ccc2c(c1)[C@H](O)C[C@H]1[C@](C)(C(=O)O)CCC[C@]21C`: the EC50 result in the assay on PC-12 [1] is recorded as “Not Active”. Besides, in the assay with PC-12 [2], the result was inactive.
For `CC(C)[C@@]12CC[C@@]3(CC[C@H]4[C@](C)(C(=O)O)CCC[C@]4(C)C3=O)[C@@H]1O2`, the pEC50 in the assay on PC-12 [1] is below 4.52.
`CC(C)c1ccc2c(c1)C(=O)C[C@H]1[C@](C)(C(=O)O)CCC[C@]21C`: the EC50 entry in the assay on PC-12 [1] is recorded as “Not Active”. In the assay with PC-12 [2], the outcome was inactive.
Take `C=C[C@@]1(C)CC[C@H]2C(=CC[C@@H]3[C@]2(C)CCC[C@@]3(C)C(=O)O)[C@H]1O`: the pEC50 in the assay on PC-12 [1] is 4.80.
The same measure, in the same setting: the value for `CC1(C)C(=O)CC[C@]2(C)[C@@H]1CC[C@]13C[C@@H](CC[C@H]12)[C@](O)(CO)C3` was 4.71.
On to `C=C[C@@]1(C)CC[C@H]2C(=CC[C@@H]3[C@]2(C)CCC[C@@]3(C)O)[C@H]1O`, for which the EC50 result in the assay with PC-12 [1] was “Not Active”. Further, the outcome with PC-12 [2] was inactive.
The matching figures for `CC(C)[C@]12CC[C@@]34O[C@@]3(CC[C@H]3[C@](C)(C(=O)O)CCC[C@@]34C)[C@H]1O2`: “Not Active” and “inactive”.
